Results reported in ChEMBL document CHEMBL3758168, “Hybrid triazoles: Design and synthesis as potential dual inhibitor of growth and efflux inhibition in tuberculosis” (Eur J Med Chem, 2016).
Converted amounts (≈) assume the structure as drawn.

Legend:
[1] = tested on: Mycolicibacterium smegmatis; test: Anti-tubercular activity against Mycobacterium smegmatis MC2 155 ATCC 700084 after 3 days by microdilution method; assay type: functional; conditions: MC2 155 ATCC 700084, 72 h
Summary of the method: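 M. smegmatis mc2155 grown in MB7H9 + 10% OADC at 37 °C with shaking to OD600 0.8. Inoculum set to 0.5 McFarland, diluted 1:100, and mixed 1:1 with two-fold serial dilutions in MB7H9. Plates incubated 3 days at 37 °C with growth and sterility controls. MIC taken as the lowest concentration with no visible growth.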

[2] = Cytotoxicity against human MDM assessed as cell viability after 3 days by Alamar blue dye-based fluorocytometric analysis relative to control; conditions: 72 h
[3] = tested on: Mycobacterium tuberculosis; test: Antibacterial activity against Mycobacterium tuberculosis H37Rv ATCC 27294T assessed as isoniazid MIC at 64 ug/ml after 7 days by microdilution checkerboard assay; assay type: functional; conditions: 168 h
Summary of the method: (§1)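 Two-dimensional checkerboard in H37Rv at 10^5 CFU/ml in MB7H9/OADC. Partner drug (amikacin, EtBr, isoniazid, ofloxacin or rifampin) two-fold serially diluted across columns 3-11. Test compound two-fold serially diluted down rows 2-6. Plates incubated 7 days at 37 °C, then MTT added overnight. […] Run in triplicate.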

[4] = tested on: Mycobacterium tuberculosis; test: Antibacterial activity against Mycobacterium tuberculosis H37Rv ATCC 27294T assessed as isoniazid MIC at 32 ug/ml after 7 days by microdilution checkerboard assay; assay type: functional; conditions: 168 h; summary of the method: as §1
[5] = tested on: Mycobacterium tuberculosis; test: Antibacterial activity against Mycobacterium tuberculosis H37Rv ATCC 27294T assessed as ethidium bromide MIC at 32 ug/ml after 7 days by microdilution checkerboard assay; assay type: functional; conditions: 168 h; summary of the method: as §1
[6] = tested on: Mycobacterium tuberculosis; test: Antibacterial activity against Mycobacterium tuberculosis H37Rv ATCC 27294T assessed as ethidium bromide MIC at 64 ug/ml after 7 days by microdilution checkerboard assay; assay type: functional; conditions: 168 h; summary of the method: as §1
[7] = tested on: Mycobacterium tuberculosis; test: Antibacterial activity against Mycobacterium tuberculosis H37Rv ATCC 27294T assessed as ethidium bromide MIC at 1 ug/ml after 7 days by microdilution checkerboard assay; assay type: functional; conditions: 168 h; summary of the method: as §1
[8] = tested on: Mycobacterium tuberculosis; test: Antibacterial activity against Mycobacterium tuberculosis H37Rv ATCC 27294T assessed as ethidium bromide MIC at 2 ug/ml after 7 days by microdilution checkerboard assay; assay type: functional; conditions: 168 h; summary of the method: as §1
[9] = tested on: Mycobacterium tuberculosis; test: Antibacterial activity against Mycobacterium tuberculosis H37Rv ATCC 27294T assessed as ethidium bromide MIC at 4 ug/ml after 7 days by microdilution checkerboard assay; assay type: functional; conditions: 168 h; summary of the method: as §1
[10] = tested on: Mycobacterium tuberculosis; test: Antibacterial activity against Mycobacterium tuberculosis H37Rv ATCC 27294T assessed as ethidium bromide MIC at 8 ug/ml after 7 days by microdilution checkerboard assay; assay type: functional; conditions: 168 h; summary of the method: as §1
[11] = tested on: Mycobacterium tuberculosis; test: Antibacterial activity against Mycobacterium tuberculosis H37Rv ATCC 27294T assessed as ethidium bromide MIC at 16 ug/ml after 7 days by microdilution checkerboard assay; assay type: functional; conditions: 168 h; summary of the method: as §1
[12] = tested on: Mycobacterium tuberculosis; test: Antibacterial activity against Mycobacterium tuberculosis H37Rv ATCC 27294T assessed as ofloxacin MIC at 32 ug/ml after 7 days by microdilution checkerboard assay; assay type: functional; conditions: 168 h; summary of the method: as §1
[13] = tested on: Mycobacterium tuberculosis; test: Antibacterial activity against Mycobacterium tuberculosis H37Rv ATCC 27294T assessed as ofloxacin MIC at 64 ug/ml after 7 days by microdilution checkerboard assay; assay type: functional; conditions: 168 h; summary of the method: as §1
[14] = tested on: Mycobacterium tuberculosis; test: Antibacterial activity against Mycobacterium tuberculosis H37Rv ATCC 27294T assessed as ofloxacin MIC at 1 ug/ml after 7 days by microdilution checkerboard assay; assay type: functional; conditions: 168 h; summary of the method: as §1
[15] = tested on: Mycobacterium tuberculosis; test: Antibacterial activity against Mycobacterium tuberculosis H37Rv ATCC 27294T assessed as ofloxacin MIC at 2 ug/ml after 7 days by microdilution checkerboard assay; assay type: functional; conditions: 168 h; summary of the method: as §1
[16] = tested on: Mycobacterium tuberculosis; test: Antibacterial activity against Mycobacterium tuberculosis H37Rv ATCC 27294T assessed as ofloxacin MIC at 4 ug/ml after 7 days by microdilution checkerboard assay; assay type: functional; conditions: 168 h; summary of the method: as §1
[17] = tested on: Mycobacterium tuberculosis; test: Antibacterial activity against Mycobacterium tuberculosis H37Rv ATCC 27294T assessed as ofloxacin MIC at 8 ug/ml after 7 days by microdilution checkerboard assay; assay type: functional; conditions: 168 h; summary of the method: as §1
[18] = tested on: Mycobacterium tuberculosis; test: Antibacterial activity against Mycobacterium tuberculosis H37Rv ATCC 27294T assessed as ofloxacin MIC at 16 ug/ml after 7 days by microdilution checkerboard assay; assay type: functional; conditions: 168 h; summary of the method: as §1
[19] = tested on: Mycobacterium tuberculosis; test: Antibacterial activity against Mycobacterium tuberculosis H37Rv ATCC 27294T assessed as amikacin MIC at 32 ug/ml after 7 days by microdilution checkerboard assay; assay type: functional; conditions: 168 h; summary of the method: as §1
[20] = tested on: Mycobacterium tuberculosis; test: Antibacterial activity against Mycobacterium tuberculosis H37Rv ATCC 27294T assessed as amikacin MIC at 64 ug/ml after 7 days by microdilution checkerboard assay; assay type: functional; conditions: 168 h; summary of the method: as §1
[21] = tested on: Mycobacterium tuberculosis; test: Antibacterial activity against Mycobacterium tuberculosis H37Rv ATCC 27294T assessed as amikacin MIC at 1 ug/ml after 7 days by microdilution checkerboard assay; assay type: functional; conditions: 168 h; summary of the method: as §1
[22] = tested on: Mycobacterium tuberculosis; test: Antibacterial activity against Mycobacterium tuberculosis H37Rv ATCC 27294T assessed as amikacin MIC at 2 ug/ml after 7 days by microdilution checkerboard assay; assay type: functional; conditions: 168 h; summary of the method: as §1
[23] = tested on: Mycobacterium tuberculosis; test: Antibacterial activity against Mycobacterium tuberculosis H37Rv ATCC 27294T assessed as amikacin MIC at 4 ug/ml after 7 days by microdilution checkerboard assay; assay type: functional; conditions: 168 h; summary of the method: as §1
[24] = tested on: Mycobacterium tuberculosis; test: Anti-tubercular activity against Mycobacterium tuberculosis H37Rv ATCC 27294T after 7 days by mircodilution method; assay type: functional; conditions: 168 h
Summary of the method: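 H37Rv grown static in MB7H9 + 10% OADC at 37 °C to OD600 0.8, then diluted to about 10^5 cells/ml. Mixed 1:1 with two-fold serial dilutions in MB7H9/OADC and incubated 7 days at 37 °C. MTT added to final 2.5% and plates incubated overnight. MIC is the lowest concentration with no colour change. Run in triplicate.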

[25] = tested on: Mycobacterium tuberculosis; test: Antibacterial activity against Mycobacterium tuberculosis H37Rv ATCC 27294T assessed as isoniazid MIC at 16 ug/ml after 7 days by microdilution checkerboard assay; assay type: functional; conditions: 168 h; summary of the method: as §1
[26] = tested on: Mycobacterium tuberculosis; test: Antibacterial activity against Mycobacterium tuberculosis H37Rv ATCC 27294T assessed as isoniazid MIC at 8 ug/ml after 7 days by microdilution checkerboard assay; assay type: functional; conditions: 168 h; summary of the method: as §1
[27] = tested on: Mycobacterium tuberculosis; test: Antibacterial activity against Mycobacterium tuberculosis H37Rv ATCC 27294T assessed as isoniazid MIC at 4 ug/ml after 7 days by microdilution checkerboard; assay type: functional; conditions: 168 h; summary of the method: as §1
[28] = tested on: Mycobacterium tuberculosis; test: Antibacterial activity against Mycobacterium tuberculosis H37Rv ATCC 27294T assessed as isoniazid MIC at 2 ug/ml after 7 days by microdilution checkerboard assay; assay type: functional; conditions: 168 h; summary of the method: as §1
[29] = tested on: Mycobacterium tuberculosis; test: Antibacterial activity against Mycobacterium tuberculosis H37Rv ATCC 27294T assessed as isoniazid MIC at 1 ug/ml after 7 days by microdilution checkerboard assay; assay type: functional; conditions: 168 h; summary of the method: as §1
[30] = tested on: Mycobacterium tuberculosis; test: Antibacterial activity against Mycobacterium tuberculosis H37Rv ATCC 27294T assessed as amikacin MIC at 8 ug/ml after 7 days by microdilution checkerboard assay; assay type: functional; conditions: 168 h; summary of the method: as §1
[31] = tested on: Mycobacterium tuberculosis; test: Antibacterial activity against Mycobacterium tuberculosis H37Rv ATCC 27294T assessed as amikacin MIC at 16 ug/ml after 7 days by microdilution checkerboard assay; assay type: functional; conditions: 168 h; summary of the method: as §1
[32] = tested on: Mycobacterium tuberculosis; test: Antibacterial activity against Mycobacterium tuberculosis H37Rv ATCC 27294T assessed as rifampin MIC at 32 ug/ml after 7 days by microdilution checkerboard assay; assay type: functional; conditions: 168 h
Summary of the method: (§2)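 M. tuberculosis H37Rv grown in MB7H9 + 10% OADC at 37 °C to OD600 0.8; plates inoculated at 10^5 CFU/ml. Rifampicin two-fold serially diluted across columns, test compound two-fold diluted down rows (two-dimensional checkerboard). Sealed, 37 °C for seven days, then MTT added and incubated overnight. MIC read as no colour change. Triplicate.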

[33] = tested on: Mycobacterium tuberculosis; test: Antibacterial activity against Mycobacterium tuberculosis H37Rv ATCC 27294T assessed as rifampin MIC at 64 ug/ml after 7 days by microdilution checkerboard assay; assay type: functional; conditions: 168 h; summary of the method: as §2
[34] = tested on: Mycobacterium tuberculosis; test: Antibacterial activity against Mycobacterium tuberculosis H37Rv ATCC 27294T assessed as rifampin MIC at 1 ug/ml after 7 days by microdilution checkerboard assay; assay type: functional; conditions: 168 h; summary of the method: as §2
[35] = tested on: Mycobacterium tuberculosis; test: Antibacterial activity against Mycobacterium tuberculosis H37Rv ATCC 27294T assessed as rifampin MIC at 2 ug/ml after 7 days by microdilution checkerboard assay; assay type: functional; conditions: 168 h; summary of the method: as §2
[36] = tested on: Mycobacterium tuberculosis; test: Antibacterial activity against Mycobacterium tuberculosis H37Rv ATCC 27294T assessed as rifampin MIC at 4 ug/ml after 7 days by microdilution checkerboard assay; assay type: functional; conditions: 168 h; summary of the method: as §2
[37] = tested on: Mycobacterium tuberculosis; test: Antibacterial activity against Mycobacterium tuberculosis H37Rv ATCC 27294T assessed as rifampin MIC at 8 ug/ml after 7 days by microdilution checkerboard assay; assay type: functional; conditions: 168 h; summary of the method: as §2
[38] = tested on: Mycobacterium tuberculosis; test: Antibacterial activity against Mycobacterium tuberculosis H37Rv ATCC 27294T assessed as rifampin MIC at 16 ug/ml after 7 days by microdilution checkerboard assay; assay type: functional; conditions: 168 h; summary of the method: as §2

## CCCSc1nnc(COc2ccccc2C2=NOC(c3ccc(Cl)cc3Cl)C2)n1NC(=O)c1ccccc1 (stereo not drawn)
[1]
  MIC: 2 µg/mL (≈ 3.43 µM)
[2]
  IC50: 14.8 µg/mL (≈ 25.4 µM)
[3]
  MIC: 0.05 µg/mL
[4]
  MIC: 0.1 µg/mL
[5]
  MIC: 12.5 µg/mL
[6]
  MIC: 6.25 µg/mL
[7]
  MIC: 12.5 µg/mL
[8]
  MIC: 12.5 µg/mL
[9]
  MIC: 12.5 µg/mL
[10]
  MIC: 12.5 µg/mL
[11]
  MIC: 12.5 µg/mL
[12]
  MIC: 1 µg/mL
[13]
  MIC: 1 µg/mL
[14]
  MIC: 2 µg/mL
[15]
  MIC: 2 µg/mL
[16]
  MIC: 2 µg/mL
[17]
  MIC: 2 µg/mL
[18]
  MIC: 2 µg/mL
[19]
  MIC: 1 µg/mL
[20]
  MIC: 1 µg/mL
[21]
  MIC: 2 µg/mL
[22]
  MIC: 2 µg/mL
[23]
  MIC: 2 µg/mL
[24]
  MIC: 32 µg/mL (≈ 54.9 µM)
[25]
  MIC: 0.1 µg/mL
[26]
  MIC: 0.1 µg/mL
[27]
  MIC: 0.1 µg/mL
[28]
  MIC: 0.1 µg/mL
[29]
  MIC: 0.1 µg/mL
[30]
  MIC: 2 µg/mL
[31]
  MIC: 2 µg/mL
[32]
  MIC: 0.125 µg/mL
[33]
  MIC: 0.0312 µg/mL
[34]
  MIC: 0.5 µg/mL
[35]
  MIC: 0.25 µg/mL
[36]
  MIC: 0.25 µg/mL
[37]
  MIC: 0.25 µg/mL
[38]
  MIC: 0.25 µg/mL
